Compound activity from PubChem BioAssay.
SENP1 inh – human SENP1 catalytic domain inhibitors, primary screen, biochemical, FRET, uHTS | 0.21% of 360,000 active | recombinant SENP1 catalytic domain, CyPet-SUMO1-YPet FRET cleavage | inhibition, % at 10 µM;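 active means inhibition at least 30% at 10 µM, raw YFP signal under a set limit, fluorescence ratio 0.5 to 1.5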;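 further: 0% = enzyme with DMSO and 100% = no enzyme wells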
Target sequence (Q9P0U3 419-644 limits assumed): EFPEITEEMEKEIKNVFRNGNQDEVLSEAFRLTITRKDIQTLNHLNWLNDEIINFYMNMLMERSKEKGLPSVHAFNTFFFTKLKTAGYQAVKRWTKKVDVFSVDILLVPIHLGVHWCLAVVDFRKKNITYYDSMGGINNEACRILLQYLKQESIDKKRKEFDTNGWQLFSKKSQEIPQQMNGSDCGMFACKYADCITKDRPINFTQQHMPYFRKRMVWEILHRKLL
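Material – human SENP1 catalytic domain · Input – SENP1 enzyme, 20 pM final · Compound dosing – single concentration of 10 µM compound, 0.5% DMSO final · Timing – enzyme reaction for 50 min at room temperature, dark · Measured by – FRET fluorescence in CFP and YFP emission channels · Control set – no-enzyme wells low, DMSO-plus-enzyme wells high control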
SENP6 inh – SENP6 protease inhibitors, primary screen, biochemical, luminescence, uHTS; Recombinant SENP6 catalytic domain, aminoluciferin luminescence; inhibition, % at 10 µM; 1.8% of 330,000 active; AID 2599, 2010;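 active means inhibition above about 50% at the single tested dose, limit read from the data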;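 further: plate controls were DMSO wells with enzyme for no effect and DMSO wells lacking enzyme for full effect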
SENP8 block-1 – human SENP8 protease inhibitors, primary screen, biochemical, fluorescence, Nedd8 protein substrate, uHTS; 0.64% of 360,000 active; Sentrin-specific protease 8 (Homo sapiens), Q96LD8; AID 602440, 2012; recombinant SENP8; inhibition, % at 20 µM; in the data active means inhibition mostly above about 40%, no sharp cut-off; inactive means mostly below about 27%
Target sequence (Q96LD8 whole entry, looked up): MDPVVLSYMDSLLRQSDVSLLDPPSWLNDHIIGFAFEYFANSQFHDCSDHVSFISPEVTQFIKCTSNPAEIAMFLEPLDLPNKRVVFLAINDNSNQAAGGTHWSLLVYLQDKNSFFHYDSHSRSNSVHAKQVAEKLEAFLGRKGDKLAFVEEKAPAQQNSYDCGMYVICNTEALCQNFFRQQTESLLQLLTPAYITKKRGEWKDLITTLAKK
SENP7 inh – SENP7 protease inhibitors, primary screen, biochemical, luminescence, uHTS. Sentrin-specific protease 7 (Homo sapiens), Q9BQF6. AID 434973, 2010. inhibition, % at 5 µM. 1.5% of 330,000 active. recombinant SENP7, Z-RLRGG-aminoluciferin luminescence, 40 min;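 active means inhibition above about 50% at the single test dose, limit read from the data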;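 further: plate controls were DMSO with enzyme for no effect and no enzyme buffer wells for full effect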
Platelet DG rel – inhibitors of platelet dense granule secretion, primary screen, cell-based, MLPCN, human platelets | human platelet-rich plasma, SFLLRN dense granule ATP release, luminescence | inhibition, %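 (compounds screened at 7.5 µM in platelet-rich plasma)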 | 0.22% of 300,000 active | AID 1663, 2009;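 active means mean replicate score, as percent of positive control, at or above 50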
SENP8 block-2 – SENP8 protease inhibitors, primary screen, biochemical, luminescence | AID 2540, 2010 | 1.2% of 330,000 active | purified SENP8, Z-RLRGG-aminoluciferin cleavage | inhibition, % at 10 µM | Sentrin-specific protease 8 (Homo sapiens), Q96LD8; in the data active means inhibition above about 50%
SENP8 conf – SENP8 protease inhibitors, retest, confirmation, biochemical, luminescence, single concentration | shares compounds with SENP7 inh | Recombinant SENP8, Z-RLRGG-aminoluciferin luminescence, 60 min | inhibition, % at 12.5 µM | 40% of 6,200 active | AID 488912, 2010;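 active means mean inhibition across replicates above about 50%, limit read from the data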
SENP6 conf – SENP6 protease inhibitors, confirmation, biochemical, luminescence, single concentration; shares compounds with SENP7 inh; inhibition, % at 12.5 µM; recombinant SENP6, Z-RLRGG-aminoluciferin luminescence; 58% of 6,200 active
SENP7 confirm – SENP7 protease inhibitors, retest, confirmation, biochemical, luminescence, single concentration; shares compounds with SENP7 inh; recombinant SENP7, Z-RLRGG-aminoluciferin luminescence, 40 min; inhibition, % at 12.5 µM; 69% of 6,200 active
Casp3 select – caspase-3 protease inhibitors, confirmation, selectivity assay for SENP inhibitor project, biochemical, single concentration; shares compounds with SENP7 inh; purified caspase-3, Z-DEVD-aminoluciferin luminescence, 60 min; inhibition, % at 12.5 µM; 60% of 6,200 active;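 active means mean inhibition above about 50%, limit read from the data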;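 further: plate controls were enzyme with DMSO for no effect and wells without caspase-3 for full effect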
Target sequence (P42574 28-227 limits assumed): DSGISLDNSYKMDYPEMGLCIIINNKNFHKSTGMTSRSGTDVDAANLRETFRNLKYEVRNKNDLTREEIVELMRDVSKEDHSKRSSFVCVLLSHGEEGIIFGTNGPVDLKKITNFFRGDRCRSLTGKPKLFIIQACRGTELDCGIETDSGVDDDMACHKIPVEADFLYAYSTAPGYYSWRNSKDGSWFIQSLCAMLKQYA
SENP luc ctr – luminescence interference (SENP counter-screen); Pre-incubated SENP8/Z-RLRGG-aminoluciferin, luciferase luminescence interference; 39% of 6,200 active; shares compounds with SENP7 inh; inhibition, % at 12.5 µM;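 active means mean inhibition above about 50% when retested at one dose, limit read from the data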;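 further: plate controls were DMSO wells with completed reaction for no effect and substrate without enzyme for full effect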
Starred values were filed as active, the others as inactive; nt = not tested or not shown. Only some compounds are listed: those with a hit (about 2.6% of all), similar ones and a draw of the others.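 How the source made its calls, unless noted: active means mean inhibition above about 50% in the one-dose retest (limit read from the data); inactive means the rest.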

SMILES	SENP1 inh	SENP6 inh	SENP8 block-1	SENP7 inh	Platelet DG rel	SENP8 block-2	SENP8 conf	SENP6 conf	SENP7 confirm	Casp3 select	SENP luc ctr
CCOc1ccc(N=Nc2c(N)[nH][nH]c2=O)cc1	1.7	76.0*	26.0	71.5*	12.8	64.5*	56.6*	61.1*	90.4*	88.5*	43.9
CC(=O)N[C@@H](Cc1c[nH]c2ccccc12)C(=O)NC1CCCc2ccccc21 (stereo not given in full)	-0.9	-17.7	12.3	4.9	-17.0	-1.6	nt	nt	nt	nt	nt
Cc1ccc(NC(=O)c2cc(-c3ccco3)on2)cc1	1.7	1.9	-12.0	19.0	-1.0	-1.3	nt	nt	nt	nt	nt
Cc1cc(=O)[nH]c(SCC(=O)c2ccccc2)c1C#N	-14.5	74.0*	26.3	25.8	-0.7	60.2*	72.5*	74.0*	93.6*	82.0*	79.3*
S=C(Nc1ccc(Cl)cc1)Nc1cccc2cnccc12	-21.4	92.0*	-156.2	61.7*	12.5	84.8*	9.4	56.3*	28.0	7.2	6.1
O=C(O)c1ccc(Nc2nc3ccccc3nc2NS(=O)(=O)c2cccs2)cc1	-0.4	7.0	-313.3	10.3	1.8	-1.6	nt	nt	nt	nt	nt
COc1ccc(C(=O)Nc2nc3ccccc3s2)cc1OC	-2.0	21.5	-102.2	15.4	-0.6	5.8	nt	nt	nt	nt	nt
Cc1cc(NC(=O)c2ccco2)sc1C	0.9	82.7*	-7.5	76.2*	nt	67.7*	5.9	60.3*	86.0*	80.9*	67.0*
CCCCn1nnnc1C1(C)CCC(=O)N1c1ccc(N2CCOCC2)cc1 (stereo not given)	2.5	nt	6.2	nt	nt	nt	nt	nt	nt	nt	nt
O=C(C[C@H]1C=C[C@@H](NC(=O)c2ccncc2)[C@@H](CO)O1)NCC1CC1	1.6	nt	21.7	nt	nt	nt	nt	nt	nt	nt	nt
Cc1nc(/N=C\c2ccc(N(C)C)cc2)sc1C	0.7	2.5	-0.5	10.5	-1.1	60.5*	-23.9	-13.9	-7.6	-9.2	-4.7
C/C(=N\NC(=O)c1ccc(O)cc1)c1ccc(N2CCOCC2)cc1	0.5	-3.2	-259.9	-1.6	2.5	2.5	nt	nt	nt	nt	nt
O=C(O)c1cccc(NS(=O)(=O)c2ccc3nnn(O)c3c2)c1	3.3	13.5	18.8	-6.4	5.9	-7.5	nt	nt	nt	nt	nt
O=C(Nc1nc2ccccc2[nH]1)C1CC1	0.8	-31.7	20.8	-13.0	0.9	-6.2	nt	nt	nt	nt	nt
O=C(CCNS(=O)(=O)c1ccc2[nH]c(=O)oc2c1)Nc1cccc(Br)c1	2.2	2.4	7.4	2.3	-0.3	-0.3	nt	nt	nt	nt	nt
Cc1cc(N2CCN(C)CC2)nc2ccc(NC(=S)N3CCN(c4ccc(Cl)cc4)CC3)cc12	-31.1	54.7*	-386.8	7.7	1.9	1.6	12.0	6.2	8.7	4.7	3.3
Fc1ccc(-n2nnc(-c3nccs3)n2)cc1	-0.6	88.3*	17.6	91.3*	9.8	86.8*	87.5*	91.8*	100.5*	96.2*	67.1*
CC(=O)N(C)c1ccc(N=Nc2c(C)[nH]n(C(N)=S)c2=O)cc1	1.2	77.5*	17.6	84.7*	7.3	78.2*	86.4*	86.9*	98.5*	95.9*	90.4*
N#CC12CCCCC1CC1CCCCC1(C#N)N2Cc1cccnc1 (stereo not given)	-0.1	1.4	6.1	-9.8	-7.9	-8.3	nt	nt	nt	nt	nt
COC(=O)c1sccc1-c1ccc(C(=O)Nc2cccnc2)o1	2.9	48.0	-96.3	52.5*	-3.6	21.1	44.9	40.0	76.3*	59.3*	4.2
O=C(NC1CCCCCC1)c1ccc(Cl)c(S(=O)(=O)N2CCOCC2)c1	-1.2	-5.6	2.1	-18.3	-0.8	-15.2	nt	nt	nt	nt	nt
CN(C)c1ccc(CNC(=O)CCS(=O)(=O)c2ccc3c(c2)n(C)c(=O)c(=O)n3C)cc1	0.0	-2.4	-17.3	-1.1	4.8	3.7	nt	nt	nt	nt	nt
N/C(=N/OC(=O)c1ccccc1F)c1nonc1N	-0.7	97.8*	20.7	98.1*	2.7	93.2*	94.8*	95.3*	101.3*	96.6*	95.5*
CCOc1ccc(N2C(=O)CSC2=S)cc1	-1.5	17.3	5.6	9.3	-3.5	2.9	nt	nt	nt	nt	nt
CN(C)c1ccc(N=Nc2ccccc2Br)cc1	0.5	95.6*	35.1	98.8*	1.8	92.9*	86.9*	94.2*	91.4*	89.9*	56.7*
SMILES	SENP1 inh	SENP6 inh	SENP8 block-1	SENP7 inh	Platelet DG rel	SENP8 block-2	SENP8 conf	SENP6 conf	SENP7 confirm	Casp3 select	SENP luc ctr
O=S(=O)(NC1CCCCC1Nc1ccc(Cl)cc1)c1ccccc1 (stereo not given)	0.0	-10.6	18.7	-0.2	-2.8	6.6	nt	nt	nt	nt	nt
Cn1nc(/C=C/c2ccccc2)ccc1=O	1.9	54.2*	-396.3	57.8*	12.2	41.3	28.4	31.6	75.7*	76.5*	55.0*
C=CCNc1nc(-c2sc(NC(=O)C(C)(C)C)nc2C)c(-n2cc(-c3ccccc3)nn2)s1	-3.2	nt	-42.7	nt	nt	nt	nt	nt	nt	nt	nt
C/C=C/c1cccc(-c2nc(C(=O)N3CCN(C)CC3)cc3c2[C@@H](CCO)N(C(=O)NC(C)C)C3)c1	1.1	nt	3.3	nt	nt	nt	nt	nt	nt	nt	nt
COc1ccc(/C=N/OCC(=O)Nc2nc3ccccc3s2)cc1OC	1.5	87.1*	20.9	74.7*	-2.1	69.8*	11.1	78.2*	94.1*	63.5*	50.8*
O=C(O)C1CCN(C(=O)CCc2ccccc2)CC1	0.4	1.3	16.7	0.8	0.7	5.8	nt	nt	nt	nt	nt
O=C1CCC(=O)N1c1ccc(-c2nc3sc4c(c3c(=O)o2)CCC4)cc1	-21.5	-45.1	-22.1	-15.1	-4.3	-20.3	nt	nt	nt	nt	nt
CN(C)c1ccc(C2NC(=O)c3ccccc3N2)cc1 (stereo not given)	0.4	90.6*	-272.1	93.1*	-4.3	86.7*	13.2	5.6	2.3	13.1	15.1
CCOC(=O)N1CCN(C2=C(NS(=O)(=O)c3ccc(C)cc3)C(=O)c3ccccc3C2=O)CC1	4.1	63.7*	82.3*	35.9	6.1	35.0	5.3	26.3	3.2	5.1	-7.0
C(=C\n1nnc2ccccc21)/c1ccccn1	0.6	76.4*	14.3	79.4*	9.9	73.8*	81.0*	80.4*	95.8*	89.3*	74.4*
Cc1cc(NC(=O)COC(=O)COc2ccc3c4c(c(=O)oc3c2)CCC4)no1	-0.1	1.9	-140.4	-2.5	0.1	1.8	nt	nt	nt	nt	nt
